Data published in ChEMBL document CHEMBL1177744, “An efficient and economical MTT assay for determining the antioxidant activity of plant natural product extracts and pure compounds” (J Nat Prod, 2010).
Several values for one entry are separate records, joined by “and”; a condition that tells them apart may be missing. Identical values can stand only once.

Experiment: Antioxidant activity assessed as formazan formation induced absorbance changes at 25 ppm at 570 nm at 37 degC for 6 hrs by MTT assay
Type: functional
Outline: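 Cell-free redox assay: MTT in water (190 µL) vortexed 1 min with sample (10 µL) in DMSO in a capped 2 mL glass vial. DMSO (200 µL) then added to give 50:50 water-DMSO, and the mixture vortexed again. Incubated 6 h at 37 °C, then 200 µL read at 570 nm for formazan. Triplicates, experiment repeated 10 times, mean absorbance reported.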

COC(=O)/C=C/C(C)=C\C=C\C(C)=C\C=C\C=C(C)\C=C\C=C(C)\C=C\C(=O)O
deltaA: 0.61

CC(C)CCC[C@@H](C)[C@H]1CC[C@H]2[C@@H]3CC=C4C[C@@H](O)CC[C@]4(C)[C@H]3CC[C@]12C
deltaA: 0.22

COc1ccc(-c2cc(=O)c3c(O)cc(O)cc3o2)cc1
deltaA: 0.26

O=C(O[C@@H]1Cc2c(O)cc(O)cc2O[C@@H]1c1ccc(O)c(O)c1)c1cc(O)c(O)c(O)c1
deltaA: 1.18

C[C@H]1[C@H](C)CC[C@]2(C(=O)O)CC[C@]3(C)C(=CC[C@@H]4[C@@]5(C)CC[C@H](O)C(C)(C)[C@@H]5CC[C@]43C)[C@H]12
deltaA: 0.43

O=c1c(-c2ccc(O)cc2)coc2cc(O)ccc12
deltaA: 0.48

O=c1cc(-c2ccccc2)oc2c(O)c(O)ccc12
deltaA: 0.49

CCCCCCCCCCCCCCCCCCCCCCCC(=O)O
deltaA: 0.16

O=C(O[C@@H]1Cc2c(O)cc(O)cc2O[C@H]1c1cc(O)c(O)c(O)c1)c1cc(O)c(O)c(O)c1
deltaA: 0.92

CC(C)(C)c1cc(O)ccc1O
deltaA: 0.51

CCCCCCCCCCCCC(=O)O
deltaA: 0.47

Oc1cc(O)c2c(c1)O[C@H](c1ccc(O)c(O)c1)[C@H](O)C2
deltaA: 0.17

O=C(O)/C=C/c1ccc(O)c(O)c1
deltaA: 0.69

O=C(O)/C=C/c1ccc2c(c1)OCO2
deltaA: 0.19

COc1cc(O)c2c(=O)c(OC)c(-c3ccc(OC)c(OC)c3)oc2c1
deltaA: 0.23

CCCCCCCC(=O)O
deltaA: 0.17

COc1ccc(-c2cc(=O)c3ccc(OC)cc3o2)cc1
deltaA: 0.17

C[C@@H]1O[C@@H](Oc2c(-c3ccc(O)c(O)c3)oc3cc(O)cc(O)c3c2=O)[C@H](O)[C@H](O)[C@H]1O
deltaA: 0.3

CC1=C(/C=C/C(C)=C/C=C/C(C)=C/C=C/C=C(C)/C=C/C=C(C)/C=C/C2=C(C)CCCC2(C)C)C(C)(C)CCC1
deltaA: 0.32

COc1cc(/C=C/C(=O)CC(=O)/C=C/c2ccc(O)c(OC)c2)ccc1O
deltaA: 0.85

CCCCCCCCCC(=O)O
deltaA: 0.51

C[C@H]1O[C@@H](Oc2cc3c(O)cc(O)cc3[o+]c2-c2ccc(O)c(O)c2)[C@@H](O[C@@H]2O[C@H](CO)[C@@H](O)[C@H](O)[C@H]2O)[C@@H](O)[C@@H]1O
deltaA: 0.17

Oc1cc(O)c2c(c1)OC(c1ccc(O)c(O)c1)C(O)C2 (racemic)
deltaA: 1.18

COc1cc(C(=O)O)ccc1O
deltaA: 0.19

CC12CCC(CC1=O)C2(C)C (centres undefined)
deltaA: 0.24

O=C(O)C1=C/C(=C\C=[N+]2/c3cc(O)c(O[C@@H]4O[C@H](CO)[C@@H](O)[C@H](O)[C@H]4O)cc3C[C@H]2C(=O)[O-])C[C@@H](C(=O)O)N1
deltaA: 0.6

Oc1cc(O)c2c(c1)O[C@H](c1ccc(O)c(O)c1)[C@@H](O)C2
deltaA: 0.88

Oc1cc(O)c2c(c1)O[C@@H](c1ccc(O)c(O)c1)[C@H](O)C2
deltaA: 0.53

CCCCCCCCCCCCCCCCCCC(=O)O
deltaA: 0.53

CC(C)CCC[C@@H](C)[C@H]1CC[C@H]2[C@@H]3CC=C4C[C@@H](O[C@@H]5O[C@H](CO)[C@@H](O)[C@H](O)[C@H]5O)CC[C@]4(C)[C@H]3CC[C@]12C
deltaA: 0.3

CC(C)=CCC/C(C)=C/C=C/C(C)=C/C=C/C(C)=C/C=C/C=C(C)/C=C/C=C(C)/C=C/C=C(\C)CCC=C(C)C
deltaA: 0.59

Cc1c(C)c2c(c(C)c1O)CC[C@@](C)(CCC[C@H](C)CCC[C@H](C)CCCC(C)C)O2
deltaA: 0.56

CCCCCCCCCCCCCCCCCC(=O)O
deltaA: 0.47

CCCCCCCCCCCCCCCCCCCCC(=O)O
deltaA: 0.22

CCCCCCCCCCCCCC(=O)O
deltaA: 0.58

O=C(/C=C/c1ccc(O)cc1)CC(=O)/C=C/c1ccc(O)cc1
deltaA: 0.37

O=C(O)CCc1ccc(O)cc1
deltaA: 0.17

C[C@H]1O[C@@H](OC[C@@H]2O[C@H](Oc3cc4c(O)cc(O)cc4[o+]c3-c3ccc(O)c(O)c3)[C@@H](O[C@@H]3O[C@H](CO)[C@@H](O)[C@H](O)[C@H]3O)[C@H](O)[C@H]2O)[C@@H](O)[C@@H](O)[C@@H]1O
deltaA: 0.28

O=c1cc(-c2ccc(O)cc2)oc2cc(O)cc(O)c12
deltaA: 0.14

CCCCCC/C=C\CCCC(=O)O
deltaA: 0.17

CCCCCCCC/C=C\CCCCCCCCCCCCCC(=O)O
deltaA: 0.89

CCCCCCCCCCC(=O)O
deltaA: 0.19

COc1ccc(-c2cc(=O)c3ccc(O)cc3o2)cc1
deltaA: 0.23

O=C(/C=C/c1ccc(O)c(O)c1)O[C@@H]1C[C@](O)(C(=O)O)C[C@@H](O)[C@H]1O
deltaA: 0.72

O=C(O)CC(=O)OC[C@@H]1O[C@H](Oc2cc3c(O)cc(O)cc3[o+]c2-c2ccc(O)c(O)c2)[C@@H](O)[C@H](O)[C@H]1O
deltaA: 0.2

CCCCC/C=C\C/C=C\CCCCCCCC(=O)O
deltaA: 0.68

CCCC/C=C\CCCCCCCCC(=O)O
deltaA: 0.19

Oc1cccc(O)c1O
deltaA: 0.86

CCCCCCCCCCCCCCCCC(=O)O
deltaA: 0.91

COc1ccc(-c2coc3cc(O)ccc3c2=O)cc1
deltaA: 0.2

Cc1cc(C(C)(C)C)c(O)c(C(C)(C)C)c1
deltaA: 0.51

COc1ccccc1-c1cc(=O)c2c(OC)cccc2o1
deltaA: 0.27

O=C(O)c1ccc(O)cc1
deltaA: 0.13

O=c1cc(-c2ccc(O)c(O)c2)oc2cc(O)cc(O)c12
deltaA: 0.66

COc1ccc(-c2coc3cc(O)cc(O)c3c2=O)cc1
deltaA: 0.37

O=C1O[C@H]([C@@H](O)CO)C(O)=C1O
deltaA: 0.5

O=c1c(-c2ccc(O)cc2)coc2cc(O[C@@H]3O[C@H](CO)[C@@H](O)[C@H](O)[C@H]3O)cc(O)c12
deltaA: 0.33

COc1ccc2ccc(=O)oc2c1
deltaA: 0.18

O=c1cc(-c2ccccc2)oc2cc(O)cc(O)c12
deltaA: 0.3

COc1ccc(-c2cc(=O)c3ccccc3o2)cc1
deltaA: 0.24

CCCCCCCCC(=O)O
deltaA: 0.16

O=c1c(O)c(-c2ccc(O)c(O)c2)oc2cc(O)cc(O)c12
deltaA: 0.75 and 0.3

Cc1cccc(O)c1O
deltaA: 0.86

CCCCCCCCCCCC(=O)O
deltaA: 0.19

COc1cc(/C=C/C(O)=C/C(=O)/C=C/c2ccc(O)cc2)ccc1O
deltaA: 0.61

CCCCCCCCCCCCCCCCCCCCCCC(=O)O
deltaA: 0.27

CCCCCCCC/C=C\CCCCCCCCCCCC(=O)O
deltaA: 0.68

O=c1c(-c2ccc(O)cc2)coc2cc(O)cc(O)c12
deltaA: 0.29

Oc1cc(O)c2c(c1)O[C@@H](c1cc(O)c(O)c(O)c1)[C@H](O)C2
deltaA: 0.99

O=C(O)/C=C/c1ccc(O)cc1
deltaA: 0.15

CC/C=C\C/C=C\C/C=C\CCCCCCCC(=O)OC
deltaA: 0.25

CCCCCCCCCCCCCCCCCCCC(=O)O
deltaA: 0.25

COc1cc(/C=C/C(=O)O)ccc1O
deltaA: 0.29

CCCCCCCCCCCCCCCCCCCCCC(=O)O
deltaA: 0.25
